pIC50, pKi: −log10 of the molar value. Calls of active or inactive are those of the source. The rule behind the calls is not given here.
Columns and labels:
Calu-1 = assay: Antiproliferative activity against human Calu-1 cells assessed as inhibition of cell proliferation incubated for 3 days by CellTiter-Glo Luminescent Cell Viability Assay; assay type: functional, cell-based; conditions: Calu-1, 72 h
How it was run: (§1)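 Cancer cell lines seeded in 384-well plates on day 1; compound added on day 2 and left for 3 days. On day 5 all medium was aspirated, and viable cells were quantified by CellTiter-Glo luminescence, which measures cellular ATP. Dose-dependent effects on proliferation were determined.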

HEK293 = assay: Inhibition of YFP/YFP variant coding sequence fused Mnk1/p38alpha (unknown origin) expressed in HEK293 cells incubated for 8 to 24 hrs by fluorescence based analysis; assay type: cell-based; conditions: Homo sapiens, time 8-24 hrs
[1] = Antiproliferative activity against human PL45 cells assessed as inhibition of cell proliferation incubated for 3 days by CellTiter-Glo Luminescent Cell Viability Assay; assay type: functional, cell-based; conditions: PL45, 72 h
How it was run: (§2)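 Cells of each line were plated in 384-well plates on day 1 and exposed to compound from day 2 for 3 days. On day 5 all medium was aspirated. Viable cell number was read by CellTiter-Glo luminescence, which quantifies cellular ATP.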

[2] = target: Serine/threonine-protein kinase Chk2 (Homo sapiens, UniProt O96017); assay: Inhibition of human CHK2 in presence of ATP relative to control; conditions: concentration not given here
Chain of Serine/threonine-protein kinase Chk2 (O96017 whole entry): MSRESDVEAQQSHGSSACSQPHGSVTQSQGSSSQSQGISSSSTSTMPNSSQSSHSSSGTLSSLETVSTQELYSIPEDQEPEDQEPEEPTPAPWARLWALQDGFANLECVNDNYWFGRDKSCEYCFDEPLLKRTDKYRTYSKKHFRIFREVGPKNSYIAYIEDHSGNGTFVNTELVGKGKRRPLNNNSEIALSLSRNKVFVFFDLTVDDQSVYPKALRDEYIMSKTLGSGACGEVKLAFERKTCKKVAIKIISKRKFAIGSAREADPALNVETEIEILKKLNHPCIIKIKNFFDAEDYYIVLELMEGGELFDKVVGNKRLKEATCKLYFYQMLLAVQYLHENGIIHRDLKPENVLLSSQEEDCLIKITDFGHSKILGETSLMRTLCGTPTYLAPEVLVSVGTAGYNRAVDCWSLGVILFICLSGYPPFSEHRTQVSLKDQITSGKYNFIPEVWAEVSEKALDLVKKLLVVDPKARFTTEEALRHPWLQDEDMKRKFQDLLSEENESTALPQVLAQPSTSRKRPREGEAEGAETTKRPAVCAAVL

[3] = target: T1, Receptor-type tyrosine-protein kinase FLT3 (Homo sapiens, UniProt P36888); assay: Inhibition of human FLT3 assessed as inhibition constant in presence of ATP
T1 sequence (P36888 whole entry): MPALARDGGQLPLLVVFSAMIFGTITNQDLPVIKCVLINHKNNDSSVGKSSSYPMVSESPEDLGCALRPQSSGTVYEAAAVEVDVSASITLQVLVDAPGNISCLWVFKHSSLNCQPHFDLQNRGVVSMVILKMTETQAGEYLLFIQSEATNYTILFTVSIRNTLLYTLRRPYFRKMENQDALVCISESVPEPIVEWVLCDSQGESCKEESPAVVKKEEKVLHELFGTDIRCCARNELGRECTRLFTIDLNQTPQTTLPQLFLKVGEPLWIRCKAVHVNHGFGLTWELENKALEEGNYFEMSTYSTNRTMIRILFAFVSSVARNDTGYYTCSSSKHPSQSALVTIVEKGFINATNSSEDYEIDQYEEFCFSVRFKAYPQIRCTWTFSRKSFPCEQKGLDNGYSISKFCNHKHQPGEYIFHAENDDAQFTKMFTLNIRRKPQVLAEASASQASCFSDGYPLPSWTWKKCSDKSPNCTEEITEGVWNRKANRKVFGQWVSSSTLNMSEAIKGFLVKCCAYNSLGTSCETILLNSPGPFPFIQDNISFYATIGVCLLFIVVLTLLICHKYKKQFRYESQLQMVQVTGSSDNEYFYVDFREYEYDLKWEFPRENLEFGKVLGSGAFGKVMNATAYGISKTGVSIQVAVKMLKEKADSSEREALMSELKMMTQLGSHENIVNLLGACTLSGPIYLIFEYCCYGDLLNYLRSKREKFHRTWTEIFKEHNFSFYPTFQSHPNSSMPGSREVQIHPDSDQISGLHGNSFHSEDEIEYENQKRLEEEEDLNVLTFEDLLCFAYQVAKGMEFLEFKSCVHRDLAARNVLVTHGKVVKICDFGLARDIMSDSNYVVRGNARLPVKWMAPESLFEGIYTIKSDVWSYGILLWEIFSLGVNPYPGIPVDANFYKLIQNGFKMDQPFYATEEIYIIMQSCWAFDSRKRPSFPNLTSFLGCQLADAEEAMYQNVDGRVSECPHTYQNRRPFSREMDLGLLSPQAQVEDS

[4] = target: Ribosomal protein S6 kinase alpha-1 (Homo sapiens, UniProt Q15418); assay: Inhibition of human RSK1 in presence of ATP
Chain of Ribosomal protein S6 kinase alpha-1 (Q15418 whole entry): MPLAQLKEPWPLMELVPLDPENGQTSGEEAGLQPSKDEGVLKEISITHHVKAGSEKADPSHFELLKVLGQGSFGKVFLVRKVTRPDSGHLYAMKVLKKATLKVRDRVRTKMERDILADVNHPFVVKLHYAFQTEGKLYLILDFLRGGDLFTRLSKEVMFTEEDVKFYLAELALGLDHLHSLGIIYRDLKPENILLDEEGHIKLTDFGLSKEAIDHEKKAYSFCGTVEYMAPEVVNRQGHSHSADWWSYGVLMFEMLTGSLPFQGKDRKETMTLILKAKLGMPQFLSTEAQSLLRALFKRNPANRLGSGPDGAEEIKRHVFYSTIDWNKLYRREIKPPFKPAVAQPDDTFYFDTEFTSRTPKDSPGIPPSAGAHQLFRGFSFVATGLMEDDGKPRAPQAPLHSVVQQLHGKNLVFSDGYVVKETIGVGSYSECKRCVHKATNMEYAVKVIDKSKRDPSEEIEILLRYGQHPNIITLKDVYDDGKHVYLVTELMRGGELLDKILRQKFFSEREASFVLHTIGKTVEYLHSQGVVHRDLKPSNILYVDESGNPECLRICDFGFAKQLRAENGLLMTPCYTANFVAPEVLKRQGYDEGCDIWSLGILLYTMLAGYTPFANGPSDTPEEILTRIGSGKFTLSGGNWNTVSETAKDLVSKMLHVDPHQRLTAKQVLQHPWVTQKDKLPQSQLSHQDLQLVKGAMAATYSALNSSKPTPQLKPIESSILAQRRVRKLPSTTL

Panc1005 = assay: Antiproliferative activity against human Panc1005 cells assessed as inhibition of cell proliferation incubated for 3 days by CellTiter-Glo Luminescent Cell Viability Assay; assay type: functional, cell-based; conditions: Panc1005, 72 h; how it was run: as §2
NCI-H1666 = assay: Antiproliferative activity against human NCI-H1666 cells assessed as inhibition of cell proliferation incubated for 3 days by CellTiter-Glo Luminescent Cell Viability Assay; assay type: functional, cell-based; conditions: NCI-H1666, 72 h; how it was run: as §2
[5] = target: T2, Ribosomal protein S6 kinase alpha-2 (Homo sapiens, UniProt Q15349); assay: Inhibition of human RSK3 assessed as inhibition constant in presence of ATP
T2 sequence (Q15349 whole entry): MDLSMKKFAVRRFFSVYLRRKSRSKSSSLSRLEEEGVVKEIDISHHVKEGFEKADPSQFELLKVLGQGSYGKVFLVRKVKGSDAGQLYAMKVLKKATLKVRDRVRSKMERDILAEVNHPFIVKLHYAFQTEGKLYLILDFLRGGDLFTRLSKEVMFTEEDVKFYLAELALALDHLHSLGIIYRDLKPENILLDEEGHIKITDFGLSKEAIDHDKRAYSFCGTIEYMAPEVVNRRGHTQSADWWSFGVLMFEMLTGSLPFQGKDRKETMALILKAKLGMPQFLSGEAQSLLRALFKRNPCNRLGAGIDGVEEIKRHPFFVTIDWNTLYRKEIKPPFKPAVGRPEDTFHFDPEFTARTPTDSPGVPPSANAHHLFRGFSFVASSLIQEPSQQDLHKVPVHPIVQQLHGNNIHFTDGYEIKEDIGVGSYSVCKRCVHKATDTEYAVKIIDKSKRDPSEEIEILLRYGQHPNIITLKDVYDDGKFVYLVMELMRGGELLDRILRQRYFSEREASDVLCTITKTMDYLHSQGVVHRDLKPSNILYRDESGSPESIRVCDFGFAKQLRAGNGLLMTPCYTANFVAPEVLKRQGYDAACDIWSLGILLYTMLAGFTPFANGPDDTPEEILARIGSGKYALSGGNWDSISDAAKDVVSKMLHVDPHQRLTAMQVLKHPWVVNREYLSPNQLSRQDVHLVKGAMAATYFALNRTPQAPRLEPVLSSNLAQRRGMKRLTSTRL

[6] = target: T3, Serine/threonine-protein kinase D1 (Homo sapiens, UniProt Q15139); assay: Inhibition of human PKCmu assessed as inhibition constant in presence of ATP
T3 sequence (Q15139 whole entry): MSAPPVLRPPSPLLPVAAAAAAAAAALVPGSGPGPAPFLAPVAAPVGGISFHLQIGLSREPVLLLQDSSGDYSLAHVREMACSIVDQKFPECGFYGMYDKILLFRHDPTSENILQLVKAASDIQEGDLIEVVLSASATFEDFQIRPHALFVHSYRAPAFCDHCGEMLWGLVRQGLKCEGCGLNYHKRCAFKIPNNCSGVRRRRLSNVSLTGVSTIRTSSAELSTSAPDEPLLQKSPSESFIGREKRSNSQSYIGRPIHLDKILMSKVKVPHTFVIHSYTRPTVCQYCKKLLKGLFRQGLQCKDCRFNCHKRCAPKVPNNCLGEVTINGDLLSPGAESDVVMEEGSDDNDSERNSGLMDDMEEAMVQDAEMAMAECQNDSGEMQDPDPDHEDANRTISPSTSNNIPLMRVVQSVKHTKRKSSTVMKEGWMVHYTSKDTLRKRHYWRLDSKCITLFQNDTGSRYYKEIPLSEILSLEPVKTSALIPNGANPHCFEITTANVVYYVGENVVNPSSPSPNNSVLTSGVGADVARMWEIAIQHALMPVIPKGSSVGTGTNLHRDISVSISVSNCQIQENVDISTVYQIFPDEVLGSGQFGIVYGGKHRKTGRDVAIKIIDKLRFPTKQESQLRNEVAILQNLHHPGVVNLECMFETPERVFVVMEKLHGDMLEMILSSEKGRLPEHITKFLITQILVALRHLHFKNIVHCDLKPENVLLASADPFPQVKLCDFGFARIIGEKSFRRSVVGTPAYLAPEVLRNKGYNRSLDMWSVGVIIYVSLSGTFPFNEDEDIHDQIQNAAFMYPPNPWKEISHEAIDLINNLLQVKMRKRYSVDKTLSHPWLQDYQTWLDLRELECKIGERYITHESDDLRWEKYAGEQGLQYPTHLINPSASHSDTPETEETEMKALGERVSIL

[7] = target: T2, Ribosomal protein S6 kinase alpha-2; assay: Inhibition of human RSK3 in presence of ATP relative to control; conditions: concentration not given here
[8] = target: Tyrosine-protein kinase Yes (Homo sapiens, UniProt P07947); assay: Inhibition of human YES1 in presence of ATP relative to control; conditions: concentration not given here
Chain of Tyrosine-protein kinase Yes (P07947 2-543 limits assumed): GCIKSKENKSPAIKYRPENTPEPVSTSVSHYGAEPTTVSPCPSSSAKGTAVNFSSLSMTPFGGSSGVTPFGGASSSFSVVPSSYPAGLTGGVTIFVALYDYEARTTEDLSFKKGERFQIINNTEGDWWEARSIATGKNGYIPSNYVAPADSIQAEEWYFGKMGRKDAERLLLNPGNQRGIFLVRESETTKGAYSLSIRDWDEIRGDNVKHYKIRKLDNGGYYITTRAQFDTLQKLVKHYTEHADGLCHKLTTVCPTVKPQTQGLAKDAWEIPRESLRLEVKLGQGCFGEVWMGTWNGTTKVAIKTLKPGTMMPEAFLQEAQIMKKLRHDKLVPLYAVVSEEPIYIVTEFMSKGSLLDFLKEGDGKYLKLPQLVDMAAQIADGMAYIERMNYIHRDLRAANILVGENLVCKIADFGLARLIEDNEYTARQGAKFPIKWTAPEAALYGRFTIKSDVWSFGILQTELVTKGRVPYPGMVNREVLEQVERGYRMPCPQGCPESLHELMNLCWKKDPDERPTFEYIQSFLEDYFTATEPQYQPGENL

ASPC1 = assay: Antiproliferative activity against human ASPC1 cells assessed as inhibition of cell proliferation incubated for 3 days by CellTiter-Glo Luminescent Cell Viability Assay; assay type: functional, cell-based; conditions: ASPC1, 72 h; how it was run: as §1
[9] = target: RAC-gamma serine/threonine-protein kinase (Homo sapiens, UniProt Q9Y243); assay: Inhibition of human AKT3 assessed as inhibition constant in presence of ATP
Chain of RAC-gamma serine/threonine-protein kinase (Q9Y243 whole entry): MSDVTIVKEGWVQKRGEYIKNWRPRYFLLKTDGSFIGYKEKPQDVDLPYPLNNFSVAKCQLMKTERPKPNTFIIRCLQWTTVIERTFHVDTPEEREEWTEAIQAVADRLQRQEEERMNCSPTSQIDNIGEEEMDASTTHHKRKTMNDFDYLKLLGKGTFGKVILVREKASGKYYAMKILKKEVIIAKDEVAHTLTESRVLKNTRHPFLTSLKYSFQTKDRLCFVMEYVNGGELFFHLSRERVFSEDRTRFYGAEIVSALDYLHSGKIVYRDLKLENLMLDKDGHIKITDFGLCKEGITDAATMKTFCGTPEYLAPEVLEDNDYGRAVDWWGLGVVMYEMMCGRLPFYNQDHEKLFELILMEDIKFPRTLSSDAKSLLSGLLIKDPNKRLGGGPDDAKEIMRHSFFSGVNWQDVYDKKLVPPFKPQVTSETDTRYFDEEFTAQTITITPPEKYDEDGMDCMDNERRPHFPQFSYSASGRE

Cc1nc(Nc2n[nH]c3c2CN(C(=O)N[C@H](CN(C)C)c2ccccc2)C3(C)C)c2sccc2n1 [PF-03758309]
pIC50 (Calu-1): 6.78
inhibition (HEK293): Active
pIC50 [1]: 7.28
inhibition [2]: 103%
pKi [3]: 7.09
pIC50 [4]: 8.70
pIC50 (Panc1005): 7.17
pIC50 (NCI-H1666): 8.42
pKi [5]: 7.96
pKi [6]: 7.68
inhibition [7]: 98%
inhibition [8]: 92%
pIC50 (ASPC1): 5.74
pKi [9]: 6.76

From ChEMBL document CHEMBL5678802, “Small-molecule p21-activated kinase inhibitor PF-3758309 is a potent inhibitor of oncogenic signaling and tumor growth” (Proc Natl Acad Sci U S A, 2010)
